The record followed here is PubChem BioAssay AID2465 (Broad Institute, 2010).

The structures appear in SMILES notation. The campaign covered roughly 24,000 compounds. Fewer than 10 were called active. Only a sample is shown. Unmarked numbers belong to inactive results. No stated cut-off is given here; in the data, active means caspase activation above about 5.9%; inconclusive means no clear call, values can overlap the other calls; inactive means below about 2.2%.

The nature of the experiment: A1 inhibitors via caspase activation, primary screen, cell-based, luminescence, HTS, two replicates (AID 2465). The settings on record: MEF A1-2A-BIM cells, caspase-Glo luminescence, 3 h; hits give high values; percent of clofoctol response, DMSO zero; concentration not given here. Put shortly: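 Test system – A1-2A-BIM-expressing MEF cells · Input – 2500 cells/well · Medium – RPMI-1640 growth medium with 10% FBS · Compound dosing – 50 nL pinned compound · Timing – 3 h compound exposure at 37 °C · Technique – Caspase-Glo luminescence (DEVD substrate) · Evaluation – Caspase-3/7 activity from luminescence increase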
Take `C[C@@H]1CN([C@@H](C)CO)C(=O)c2cc(NC(=O)CCCCCC(=O)Nc3ccccc3N)ccc2O[C@@H](C)CCCCO[C@@H]1CN(C)CC1CCCCC1`: the caspase activation is 0.522%.
Turning to `C[C@@H]1CCCCO[C@@H](CN(C)C(=O)C2CCCCC2)[C@H](C)CN([C@H](C)CO)C(=O)c2cc(NC(=O)Cc3ccccc3)ccc2O1`, the caspase activation is 3.18%.
For the compound `C[C@@H]1CCCCO[C@@H](CN(C)S(=O)(=O)c2cccs2)[C@H](C)CN([C@H](C)CO)C(=O)c2cc(NC(=O)CCCN(C)C)ccc2O1`, the caspase activation was 0.621%.
For `Cc1ccc(S(=O)(=O)N(C)C[C@@H]2Oc3ccc(NC(=O)NC4CCCCC4)cc3C(=O)N([C@@H](C)CO)C[C@H]2C)cc1` the value was -0.781%; for `C[C@H](CO)N1C[C@H](C)[C@H](CN(C)C(=O)Nc2ccccc2)Oc2c(NC(=O)Nc3ccc(C(F)(F)F)cc3)cccc2C1=O`, -0.159%.
For `C[C@@H]1CCCCO[C@@H](CN(C)Cc2ccc(Cl)c(Cl)c2)[C@H](C)CN([C@@H](C)CO)C(=O)c2cc(NS(C)(=O)=O)ccc2O1` the value was -0.491%; for `Cc1ccc(S(=O)(=O)Nc2ccc3c(c2)C(=O)N([C@@H](C)CO)C[C@@H](C)[C@H](CN(C)Cc2ccc4c(c2)OCO4)OCCCC[C@@H](C)O3)cc1`, 0.694%; for `C[C@H](CO)N1C[C@H](C)[C@@H](CN(C)C(=O)Nc2ccc(F)cc2)OCCCC[C@H](C)Oc2ccc(NC(=O)c3ccncc3)cc2C1=O`, 0.454%.
For `CC(C)NC(=O)Nc1ccc2c(c1)C(=O)N([C@H](C)CO)C[C@@H](C)[C@@H](CN(C)Cc1ccncc1)O2` the value was 1.1%; for `C[C@@H]1CN([C@@H](C)CO)C(=O)c2cccc(NS(=O)(=O)c3ccccc3)c2O[C@@H]1CN(C)S(=O)(=O)c1ccc(F)cc1`, 0.0248%.
With `COc1ccc(S(=O)(=O)Nc2ccc3c(c2)C(=O)N([C@@H](C)CO)C[C@@H](C)[C@H](CN(C)Cc2ccc(C(F)(F)F)cc2)OCCCC[C@@H](C)O3)cc1`, the caspase activation is -1.2%.
For `C[C@H]1CN([C@@H](C)CO)C(=O)Cc2cc(NS(=O)(=O)c3ccccc3)ccc2O[C@@H]1CN(C)Cc1ccc(C(=O)Nc2ccccc2N)cc1` the value was 1.17%; for `Cc1noc(C)c1NC(=O)N(C)C[C@@H]1OCCCC[C@@H](C)Oc2ccc(NC(=O)C3CCCCC3)cc2C(=O)N([C@@H](C)CO)C[C@H]1C`, -0.914%.
As to `C[C@H]1CN([C@@H](C)CO)C(=O)Cc2cc(NC(=O)C3CCCCC3)ccc2O[C@H]1CN(C)C(=O)Nc1ccc(C(F)(F)F)cc1`, the caspase activation was 0.751%.
